For one data set, the system named is A549. Nature of the data set: Antiproliferative activity against human A549 cells measured after 48 hrs by sulforhodamine-B assay. In kind it is functional, cell-based. Conditions: A549, 48 h.
Data set [1] in a line: Inhibition of HDAC activity in human HeLa cell nuclear extract using fluorometric substrate measured after 30 mins by fluorescence assay. The class given is cell-based.
The species named for data set [2] is Homo sapiens. Nature of the data set: Inhibition of HDAC in human PC3 cells assessed as increase in alpha-tubulin acetylation by Western blot analysis. In kind it is cell-based. The method, boiled down:
(§1)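 PC3 prostate cancer cells treated, then lysed in 20 mM Tris-HCl pH 7.5 with 150 mM NaCl, EDTA/EGTA, phosphatase and protease inhibitors, 0.1% Triton X-100. Lysates spun 13,000 rpm for 30 min, then immunoblotted for acetylated α-tubulin and acetylated histone H3.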
(A western blot detects proteins with antibodies after separation by electrophoresis.)

Data set [3] is filed under the species Sus scrofa. Nature of the data set: Inhibition of purified porcine tubulin polymerization at 10 uM measured every 1 min for 30 mins.
In the next data set the target is Histone deacetylase 1 (Homo sapiens, UniProt Q13547). Nature of the data set: Inhibition of recombinant human HDAC1 using fluorogenic substrate by fluorescence assay.
The species named for data set [4] is Homo sapiens. Nature of the data set: Inhibition of tubulin polymerization in human PC3 cells assessed as […] in MPM2 expression at 0.01 to 10 uM by Western blot analysis. The class given is cell-based.
The target of the next data set is Histone deacetylase 2 (Homo sapiens, UniProt Q92769). Nature of the data set: Inhibition of recombinant human HDAC2 using fluorogenic substrate by fluorescence assay.
In data set [5] the target is T1, Protein deacetylase HDAC6 (Homo sapiens, UniProt Q9UBN7).
T1 sequence (Q9UBN7 whole entry): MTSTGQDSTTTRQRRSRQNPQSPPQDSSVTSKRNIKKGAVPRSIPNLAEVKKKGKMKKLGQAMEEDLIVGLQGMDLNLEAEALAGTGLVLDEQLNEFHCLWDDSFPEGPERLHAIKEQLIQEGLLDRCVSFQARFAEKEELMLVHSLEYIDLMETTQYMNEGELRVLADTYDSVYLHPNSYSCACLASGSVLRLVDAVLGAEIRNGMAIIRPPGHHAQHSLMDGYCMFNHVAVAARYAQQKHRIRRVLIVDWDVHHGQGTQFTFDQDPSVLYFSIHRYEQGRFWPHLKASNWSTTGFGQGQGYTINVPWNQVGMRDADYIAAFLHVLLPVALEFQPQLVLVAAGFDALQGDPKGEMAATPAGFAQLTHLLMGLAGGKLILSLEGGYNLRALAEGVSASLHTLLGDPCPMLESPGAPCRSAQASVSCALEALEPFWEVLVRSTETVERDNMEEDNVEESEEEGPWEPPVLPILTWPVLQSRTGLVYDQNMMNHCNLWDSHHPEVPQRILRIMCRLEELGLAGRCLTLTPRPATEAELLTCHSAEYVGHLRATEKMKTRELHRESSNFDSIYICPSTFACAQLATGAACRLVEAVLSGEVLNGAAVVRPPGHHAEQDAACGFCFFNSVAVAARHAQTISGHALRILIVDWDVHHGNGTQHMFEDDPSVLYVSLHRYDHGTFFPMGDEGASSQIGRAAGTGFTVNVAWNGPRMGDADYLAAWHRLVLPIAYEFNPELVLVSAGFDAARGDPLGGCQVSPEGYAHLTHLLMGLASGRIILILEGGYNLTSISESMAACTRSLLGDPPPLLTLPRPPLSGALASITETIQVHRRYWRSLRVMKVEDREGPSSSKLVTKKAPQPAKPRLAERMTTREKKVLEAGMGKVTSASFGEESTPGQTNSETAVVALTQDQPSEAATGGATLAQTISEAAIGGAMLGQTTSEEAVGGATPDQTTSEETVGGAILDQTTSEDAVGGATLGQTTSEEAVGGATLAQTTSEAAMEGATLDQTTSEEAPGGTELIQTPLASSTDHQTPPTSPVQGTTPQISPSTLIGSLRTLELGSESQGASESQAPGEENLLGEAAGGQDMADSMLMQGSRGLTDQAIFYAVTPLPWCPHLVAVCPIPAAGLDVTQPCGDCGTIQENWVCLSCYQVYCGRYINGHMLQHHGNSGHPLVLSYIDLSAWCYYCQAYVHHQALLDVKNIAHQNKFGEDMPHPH
The data set is described as follows: Inhibition of recombinant human HDAC6 using fluorogenic substrate by fluorescence assay.

The species entered for data set [6] is Homo sapiens. The data set is described as follows: Inhibition of HDAC in human PC3 cells assessed as increase in histone-H3 acetylation by Western blot analysis. The class given is cell-based. The method, boiled down:
as §1

The next data set deals with PC-3. Nature of the data set: Antiproliferative activity against human PC3 cells measured after 48 hrs by sulforhodamine-B assay. In kind it is functional, cell-based. Conditions: PC-3, 48 h.
The subject of the next data set is HCT-116. Nature of the data set: Antiproliferative activity against human HCT116 cells measured after 48 hrs by sulforhodamine-B assay. Conditions: HCT-116, 48 h. The class given is functional, cell-based. Background: Sulforhodamine B stains cellular protein and so reports cell mass.
Data set [7] is filed under the species Sus scrofa. The data set is described as follows: Inhibition of purified porcine tubulin polymerization measured every 1 min for 30 mins.
The species named for data set [8] is Homo sapiens. Nature of the data set: Inhibition of HDAC in human PC3 cells assessed as increase in histone-H3 acetylation at 0.01 to 10 uM by Western blot analysis. In kind it is cell-based. The method, boiled down: as §1
The species entered for data set [9] is Homo sapiens. Nature of the data set: Selectivity ratio of IC50 for recombinant human HDAC8 to IC50 for recombinant human HDAC6.
In a further data set the test system is Mus musculus. Nature of the data set: Toxicity in human RPMI8226 cells xenografted in athymic mouse assessed as mortality at 1 mg/kg, ip administered once in a week. In kind it is organism-based. Particulars: in vivo. The method, boiled down: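 RPMI-8226 xenograft nude mice given bortezomib 1 mg/kg i.p. once a week as reference treatment; animal deaths recorded.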
For orientation: A xenograft is tissue or cells of one species grown in another, often human tumour cells in immunodeficient mice.

For data set [10], the species on record is Sus scrofa. The data set is described as follows: Inhibition of purified porcine tubulin polymerization at 1 to 10 uM measured every 1 min for 30 mins.

Activity calls are given as the source filed them. The calls are words filed in the database; no cut-off is given here.

Chain of Histone deacetylase 1 (Q13547 whole entry): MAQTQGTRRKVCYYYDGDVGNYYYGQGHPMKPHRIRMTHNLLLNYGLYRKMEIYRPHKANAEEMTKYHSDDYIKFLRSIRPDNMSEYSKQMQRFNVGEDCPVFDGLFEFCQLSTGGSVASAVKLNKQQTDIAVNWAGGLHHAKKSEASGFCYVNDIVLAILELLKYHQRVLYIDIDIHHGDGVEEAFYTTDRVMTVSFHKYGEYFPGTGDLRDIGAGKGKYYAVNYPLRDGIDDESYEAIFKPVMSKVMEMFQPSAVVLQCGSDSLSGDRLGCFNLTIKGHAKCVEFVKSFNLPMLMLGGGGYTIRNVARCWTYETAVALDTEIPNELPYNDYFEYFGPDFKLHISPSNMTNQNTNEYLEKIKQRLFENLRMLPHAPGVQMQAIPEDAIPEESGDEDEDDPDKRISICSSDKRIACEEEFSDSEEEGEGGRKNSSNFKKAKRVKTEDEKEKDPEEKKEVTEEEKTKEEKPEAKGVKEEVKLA
Chain of Histone deacetylase 2 (Q92769 whole entry): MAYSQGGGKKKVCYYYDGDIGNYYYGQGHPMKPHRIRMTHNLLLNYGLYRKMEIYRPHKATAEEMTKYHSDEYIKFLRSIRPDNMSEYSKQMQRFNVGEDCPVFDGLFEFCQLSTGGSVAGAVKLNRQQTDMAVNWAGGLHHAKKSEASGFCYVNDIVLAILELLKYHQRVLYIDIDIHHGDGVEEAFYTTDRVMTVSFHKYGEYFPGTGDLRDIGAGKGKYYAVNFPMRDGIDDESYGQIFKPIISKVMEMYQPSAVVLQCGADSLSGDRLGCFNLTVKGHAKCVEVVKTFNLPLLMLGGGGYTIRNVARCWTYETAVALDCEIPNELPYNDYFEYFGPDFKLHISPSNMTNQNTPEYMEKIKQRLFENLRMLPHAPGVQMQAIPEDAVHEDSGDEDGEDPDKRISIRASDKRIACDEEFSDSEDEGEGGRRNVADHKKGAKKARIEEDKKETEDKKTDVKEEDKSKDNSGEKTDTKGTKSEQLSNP

As for `COc1ccc(C(=O)c2cn(Cc3ccc(C(=O)NO)cc3)c3cc(OC)ccc23)cc1`, the IC50 in the data set on A549 came out at 940 nM; in [1] it was 145 nM; at Histone deacetylase 1, 158 nM; at Histone deacetylase 2 it was 209 nM; in data set [5], 108 nM; in the data set on PC-3, 1840 nM. This compound returned an IC50 in the data set with HCT-116 of 1900 nM. For the same compound, the alpha-tubulin acetylation increase result in the data set listed under Homo sapiens [2] is “Dose-dependent effect”. The inhibition entry in the data set filed under Sus scrofa [3] and in the data set listed under Homo sapiens [4] was “inactive” in each case. Further, the inhibition result in the data set filed under Homo sapiens [6] is “Dose-dependent effect”.
On to `COc1ccc2c(C(=O)c3cc(OC)c(OC)c(OC)c3)cn(Cc3ccc(/C=C/C(=O)NO)cc3)c2c1`, for which the inhibition result in the data set filed under Sus scrofa [7] and in the data set listed under Homo sapiens [6] was “Dose-dependent effect” in each case. The IC50 with A549 came to 678 nM; in data set [1], 147 nM; on Histone deacetylase 1, 130 nM; on Histone deacetylase 2, 288 nM; in data set [5], 70.5 nM; in the data set on PC-3 it was 666 nM. The same compound displayed an IC50 in the data set on HCT-116 of 1670 nM. Besides, in the data set filed under Homo sapiens [2], the alpha-tubulin acetylation increase result is “Dose-dependent effect”.
With `COc1ccc2c(C(=O)c3cc(OC)c(OC)c(OC)c3)cn(Cc3ccc(C(=O)Nc4ccccc4N)cc3)c2c1`, the inhibition entry in the data set filed under Sus scrofa [7] was “Dose-dependent effect”. In addition, the IC50 is 208 nM with A549, over 10000 nM in data set [1], 157 nM in the data set with PC-3 and 231 nM in the data set on HCT-116.
With `COc1cc(C(=O)c2cn(S(=O)(=O)c3cccc(/C=C/C(=O)NO)c3)c3ccccc23)cc(OC)c1OC`, the IC50 in the data set with A549 came out at 4590 nM; in data set [1], 172 nM; on Histone deacetylase 1, 139 nM; on Histone deacetylase 2 it was 2320 nM; in [5] it was 792 nM; in the data set on PC-3, 5770 nM. Also, the IC50 in the data set with HCT-116 worked out at 6680 nM. Besides, the inhibition result in the data set filed under Sus scrofa [3], in the data set listed under Homo sapiens [4] and in the data set listed under Homo sapiens [8] was “inactive” throughout.
Consider `COc1cc(C(=O)c2cn(Cc3ccc(/C=C/C(=O)NO)cc3)c3ccccc23)cc(OC)c1OC`, for which the IC50 with A549 came out at 1900 nM; in data set [1], 178 nM; at Histone deacetylase 1, 141 nM; on Histone deacetylase 2, 386 nM; in data set [5], 138 nM; with PC-3, 2600 nM. In the data set on HCT-116, this compound returned an IC50 of 5500 nM. Further, the alpha-tubulin acetylation increase result in the data set listed under Homo sapiens [2] is “Dose-dependent effect”. For the same compound, the inhibition result in the data set filed under Sus scrofa [3] and in the data set listed under Homo sapiens [4] was “inactive” throughout. In the data set filed under Homo sapiens [6], the inhibition entry is “Dose-dependent effect”.
Consider `CN1CCc2c(c3ccccc3n2Cc2ccc(C(=O)NO)cc2)C1`, for which the Ratio IC50 in the data set filed under Homo sapiens [9] came out at 14.
`CC(C)C[C@H](NC(=O)[C@H](Cc1ccccc1)NC(=O)c1cnccn1)B(O)O` [BORTEZOMIB]: in the data set on Mus musculus, the Activity result was “Toxic”.
Consider `COc1ccc2c(C(=O)c3cc(OC)c(OC)c(OC)c3)cn(S(=O)(=O)c3ccc(/C=C/C(=O)NO)cc3)c2c1`, for which the IC50 in the data set on A549 is 120 nM; in data set [1] it was over 10000 nM; at Histone deacetylase 1, over 10000 nM; at Histone deacetylase 2, over 10000 nM; in [5] it was over 10000 nM; with PC-3, 66.7 nM. Further, in the data set with HCT-116, the IC50 amounted to 70.3 nM. Besides, the inhibition entry in the data set filed under Sus scrofa [10] was “Active”.

The IC50 is the point on the concentration scale where inhibition reaches its midpoint.

Values taken from ChEMBL document CHEMBL4041521, “3-Aroylindoles display antitumor activity in vitro and in vivo: Effects of N1-substituents on biological activity” (Eur J Med Chem, 2017).
